# HTR5A inv ag: HTR5A inverse agonists in luminescence cell assay, primary screen, counter-screen for OPRM1-OPRD1 heterodimer inverse agonist project, full-deck HTS. 340,000 compounds, 0.083% hits. 5-hydroxytryptamine receptor 5A (Homo sapiens), P47898. inhibition, % at 9.3 µM. HTR5A cell line, inverse agonism; in the data active = inhibition mostly above about 23%, no sharp cut-off; inactive = mostly below about 18%;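 note: 0% = cells with DMSO and 100% = no-cell wells with DMSO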
# MOR-DOR inv ag: inverse agonists of MOR-DOR heterodimerization, primary screen, cell-based, luminescence | cell-based MOR-DOR heterodimer luminescence, inverse agonism | Mu-type opioid receptor (Homo sapiens) + Delta-type opioid receptor (Homo sapiens), … | inhibition, % at 9.3 µM | 340,000 compounds, 0.21% hits; in the data active = inhibition above about 22%, passing the limit was not always enough;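 note: 0% = cells with DMSO and 100% = wells without cells with DMSO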
# MOR-DOR ag-1: agonists of OPRM1-OPRD1 heterodimerization, primary screen, cell-based, luminescence; cells; activation, % at 9.3 µM; 340,000 compounds, 0.3% hits; AID 504326, 2011;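 note: 0% = vehicle-treated cells and 100% = reference agonist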
# DAGLB inhibitor: DAGLB lipase inhibitors, primary screen, biochemical, fluorescence, HTS | Diacylglycerol lipase-beta (Homo sapiens), Q8NCG7 | AID 504411, 2011 | inhibition, % at 5.17 µM | 340,000 compounds, 0.059% hits | HEK293T DAGLB membrane lysate, EnzChek fluorogenic substrate; in the data active = inhibition above about 34%;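 note: 0% = enzyme with vehicle and 100% = wells lacking enzyme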
# Target sequence (Q8NCG7 whole entry, looked up): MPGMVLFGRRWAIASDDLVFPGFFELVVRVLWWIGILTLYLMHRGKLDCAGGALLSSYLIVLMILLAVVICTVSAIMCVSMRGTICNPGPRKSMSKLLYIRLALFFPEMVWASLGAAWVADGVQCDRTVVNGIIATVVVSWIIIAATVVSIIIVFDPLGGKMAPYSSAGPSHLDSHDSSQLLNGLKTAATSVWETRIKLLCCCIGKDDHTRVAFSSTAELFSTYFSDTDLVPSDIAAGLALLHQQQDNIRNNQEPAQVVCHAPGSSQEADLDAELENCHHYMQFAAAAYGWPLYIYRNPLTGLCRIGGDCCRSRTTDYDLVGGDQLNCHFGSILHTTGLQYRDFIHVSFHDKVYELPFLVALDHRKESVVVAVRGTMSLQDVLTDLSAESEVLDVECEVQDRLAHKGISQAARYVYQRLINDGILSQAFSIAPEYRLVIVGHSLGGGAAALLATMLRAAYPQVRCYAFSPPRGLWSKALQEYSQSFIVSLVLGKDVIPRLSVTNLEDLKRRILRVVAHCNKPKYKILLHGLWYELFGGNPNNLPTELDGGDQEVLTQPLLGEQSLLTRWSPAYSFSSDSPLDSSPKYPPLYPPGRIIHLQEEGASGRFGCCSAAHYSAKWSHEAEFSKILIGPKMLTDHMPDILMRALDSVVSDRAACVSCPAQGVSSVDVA
# Arrestin-AP2 inh: inhibitors of beta-arrestin/AP2 binding, primary screen, biochemical, GPCR trafficking, flow cytometry. beta-arrestin 1 C-terminal peptide binding to AP2 beta2-adaptin appendage (human). inhibition, % at 10 µM. 340,000 compounds, 0.31% hits. FITC-arrestin peptide / GST-AP2 beads; AP2 beta2 appendage carries R879A mutation;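 active = inhibition above a set limit, near 3 SD of compounds lacking own fluorescence, cut at about 54% in these data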;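 note: plate controls were DMSO wells for no effect and 5 µM unlabelled arrestin peptide for full effect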
#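 System: GST-AP2 R879A glutathione beads | Also added: FITC-arrestin peptide, 50 nM | Times: 12 min plus 1 h, RT | Signal: Bead flow cytometry, FITC channel | Buffer or medium: PBS with 0.05% Tween 20 and 0.1% BSA | Read-out basis: Percent drop in bead-associated FITC signal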
# HTR5A ag ctr: HTR5A agonists in luminescence cell assay, primary screen, counter-screen for OPRM1-OPRD1 heterodimer agonist project, full-deck HTS; cell-based; AID 504692, 2011; 340,000 compounds, 0.61% hits; activation, % at 9.3 µM; in the data active = activation mostly above about 9.5%, no sharp cut-off; inactive = mostly below about 7.6%;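 note: 0% = cells with vehicle only and 100% = reference agonist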
# MOR-DOR ag-2: OPRM1-OPRD1 heterodimerization promoters, counter-screen for HTR5A agonist project, cell-based, luminescence | activation, % at 9.3 µM | U2OS counter-screen cells, complementation luminescence, 3 h | 800 compounds, 13% hits | shares compounds with HTR5A ag ctr
# HTR5A ag confirm: HTR5A agonists, retest of hits, confirmation, cell-based, luminescence | activation, % at 9.3 µM | HTR5A agonist cell assay | AID 504915, 2011 | shares compounds with HTR5A ag ctr | 800 compounds, 17% hits; in the data active = activation above about 17%;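 note: 0% = cells with vehicle only and 100% = full reference agonist response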
# An asterisk follows results filed as active; · = not tested or not shown. The list is not random: actives were taken first. Their share in the collection is about 1.4%. Cut-off read from the data, not from the text of the source, unless noted: active = activation above about 18%; inactive = the rest.
SMILES,HTR5A inv ag,MOR-DOR inv ag,MOR-DOR ag-1,DAGLB inhibitor,Arrestin-AP2 inh,HTR5A ag ctr,MOR-DOR ag-2,HTR5A ag confirm
CC1(C)CC(=O)C=C(c2ccc(COC(=O)C3CC3)cc2)C1=O,·,·,·,0.5,·,·,·,·
Nc1nc(-c2ccccn2)nc(N)c1Cc1ccccc1F,-0.5,16.4,-2.8,-1.2,3.9,0.2,·,·
O=C(CN1CCN(c2ccccc2O)CC1)Nc1cc([N+](=O)[O-])ccc1Cl,7.7,-14.0,2.8,-0.5,42.1,2.0,·,·
Cc1cc(O)c(/C=N/Nc2ccc(F)cc2)c(=O)o1,·,·,·,·,33.1,·,·,·
COc1ccc(N(CC(=O)NCCSc2ccccn2)S(=O)(=O)c2ccccc2)c(OC)c1,-57.5,-31.4,3.9,1.3,3.0,19.3*,-0.1,20.8*
Cc1ccccc1OCCC(=O)Nc1ccc(S(=O)(=O)N2CCCC2)cc1,·,·,·,-4.4,·,·,·,·
CCOc1ccc(-n2c(SCC(=O)Nc3ccc(CC)cc3)nc3n[nH]c(C)c3c2=N)cc1,-43.2,-66.7,10.2,2.4,-8.2,17.4*,10.4,7.4
COc1ccccc1NC(=O)CN1CCN(c2ccccc2)CC1,10.0,11.0,-2.1,-1.7,4.6,15.5*,2.0,1.4
Cc1ccc(-n2c(O)c(C=NC3CCS(=O)(=O)C3)c3ccccc3c2=O)cc1C (stereo unspecified),-33.8,5.4,-1.0,0.0,-13.7,15.3*,3.5,-4.3
CCN1CCN(c2cc(-c3ccccc3)nc3cc(-c4cccc(F)c4)nn23)CC1,-8.4,-45.1,9.8,-8.1,-4.6,14.3*,11.5,-2.6
CC1CN(C(=O)CSc2nc(N)c(NC(=O)c3ccc(C(F)(F)F)cc3)c(=O)[nH]2)CC(C)O1 (stereo unspecified),·,·,·,0.8,·,·,·,·
Cc1[nH]n(-c2ccc([N+](=O)[O-])cc2)c(=O)c1C=NCCc1c[nH]c2ccccc12,-100.5,-4.6,0.9,4.8,2.6,34.3*,2.6,9.8
COc1cc(/C=C/C(=O)OCC(=O)c2ccc(S(=O)(=O)N3CCCCC3)cc2)cc(OC)c1OC,-15.1,18.3,-3.8,-0.1,-6.9,6.4,·,·
O=C(OCC(=O)N(CCc1ccccc1)Cc1ccccc1)c1ccc(F)c(S(=O)(=O)N2CCOCC2)c1,6.8,-3.7,0.9,-5.1,3.2,-2.4,·,·
CCn1c(=O)n(CC)c2cc(N3CCCC3)c(NC(=O)c3ccccc3OC)cc21,-1.8,2.7,-0.5,0.7,2.8,0.5,·,·
OC(CNC1CCCCC1)CON=C1CCSc2c(Cl)cccc21 (stereo unspecified),·,·,·,0.6,·,·,·,·
CC1Cc2ccccc2N1C(=O)Cn1nc(C(=O)O)c2ccccc2c1=O (stereo unspecified),-160.0,12.3,-2.2,0.8,2.9,63.0*,-0.3,-3.9
O=C(CN(C1CCCCC1)S(=O)(=O)c1ccccc1)NCc1cccnc1,0.1,13.8,-2.5,-3.8,-2.0,-0.1,·,·
Cc1cccc(CC(=O)NCCS(=O)(=O)N2CCN(c3ccccc3)CC2)c1,·,·,·,0.1,·,·,·,·
CCCc1[nH]n(-c2ccc([N+](=O)[O-])cc2)c(=O)c1C=NCCc1c[nH]c2ccccc12,-43.6,-6.7,1.4,2.4,19.9,19.8*,5.1,4.6
Cc1cc(C)cc(OCC(=O)Nc2nc(-c3ccccn3)cs2)c1,-30.4,-10.5,2.2,-4.6,-13.3,21.0*,0.3,63.7*
O=C(COc1ncnc2ccccc12)Nc1cc([N+](=O)[O-])ccc1F,-57.0,9.8,-2.0,0.5,0.1,19.2*,2.1,0.7

# Screening results deposited in PubChem by several laboratories.
